A number with no mark means an inactive call. Results filed as inconclusive are left out. Active and inactive are the calls of the source.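 Rule for the calls, unless noted: active = cell viability at or below a set limit in both duplicate runs, the limit being the all-compound median minus 4 SD (cut at about 23% in these data, passing the limit was not always enough); inconclusive = no clear call, values can overlap the other calls; inactive = the rest.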
Columns and labels:
[1] = S. cerevisiae growth inhibition in permissive medium (OD615), pilot counter-assay for S. cerevisiae lifespan shortening project, permissive growth control (AID 705;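 active = growth inhibition above 25% in both replicates, a cutoff set 3 SD above the mean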); conditions: OD615, 24 h, at 10 µM, active compounds read high
Method in brief: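 Material: engineered DeaD yeast; Compound: one dose 10 µM, DMSO 0.25% final; Detection: absorbance (optical density) at 615 nm; Buffer or medium: permissive raffinose/galactose medium; Timing: 24 h exposure, 30 °C.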

[2] = S. cerevisiae growth inhibition in restrictive medium, OD615, pilot screen, restrictive growth control, yeast lifespan reduction project (AID 706;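 active = growth inhibition above a set limit, 3 SD over mean compound inhibition, in both replicates, cut at about 43% in these data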;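 note: modified DeaD lifespan yeast strain shifted to restrictive glucose medium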); conditions: OD615, 48 h, at 10 µM, active compounds read high
Method in brief: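 Buffer or medium: restrictive glucose medium (CSMM-D); test system: modified S. cerevisiae; doses: single dose of 10 µM compound final, 0.25% DMSO; schedule: 48 h compound exposure at 30 °C; detection: absorbance (optical density) measured at 615 nm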

[3] = doxorubicin toxicity protection in MRP-1 cells – H69AR cells, CellTiter-Glo, duplicate, MRP-1 activator project, pilot screen (AID 807;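 active = viability increase at or above a cutoff of the median across tested compounds plus 3 SD, cut at about 8.5% in these data, passing the limit was not always enough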;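 note: compound pretreatment 18-22 h then 72 h combined with doxorubicin; 0% = doxorubicin alone and 100% = vehicle without doxorubicin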); conditions: H69AR viability with doxorubicin, CellTiter-Glo luminescence; at 10 µM; active compounds read high
[4] = viability of HCT116 without oncogenic beta-catenin – human colon tumor cells, pilot screen (AID 823); conditions: HCT116 beta-catenin knockout viability, CellTiter-Glo, 60 h; at 10 µM; active compounds read low;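 note: 0% = wells killed by 20 µM Hyamine and 100% = untreated DMSO cell wells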
[5] = viability of PTEN-null HCT116 cells – cell-based, HCT116 clonal line, CellTiter-Glo, pilot screen (AID 824;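 active = viability at or below 27.92% in each of two runs, the all-compound median minus 4 SD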;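 note: 0% = 20 µM Hyamine control and 100% = vehicle cell control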); conditions: HCT116 PTEN-deleted viability, 60 h, at 10 µM, active compounds read low
[6] = RAM pathway blockade in budding yeast – dse1pr::URA3 reporter, 5-FOA selection, pilot screen (AID 869;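 active = inhibition over a set limit, the all-compound mean plus 3 SD, in both replicate runs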;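 note: 0% = DMSO wells with no growth and 100% = 10 µM 1-NA-PP1 with full growth; RAM network block rescues cells from 5-FOA so hits raise OD615 growth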); conditions: S. cerevisiae dse1pr::URA3 5-FOA growth, OD615, 2 d; at 10 µM; active compounds read high; strain carries analog-sensitive mutant Cbk1 kinase
[7] = RAM signaling pathway blockade in yeast – S. cerevisiae, Pdr1DBD-CYC8 efflux-inhibited sensitized strain, primary screen (AID 1298;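 active = RAM network inhibition above 8.4% in each of two replicates, 3 SD over the compound average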;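 note: 0% = DMSO untreated cells without growth and 100% = 10 µM 1-NA-PP1 full growth; higher means more yeast growth rescued from 5-FOA killing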); conditions: S. cerevisiae cbk1-as DSE1-URA3 strain, 5-FOA growth OD615, 2 d; at 50 µM; active compounds read high

Row | Compound | growth inhibition [1] [%] | growth inhibition [2] [%] | viability increase [3] [%] | viability [4] | viability [5] | inhibition [6] [%] | RAM network inhibition [7] [%]
1 | CCOC(=O)N1CCN(C(=O)CCSc2ccccc2)CC1 | 2.04 | 2.15 | 0.84 | 99.7% | 97% | 0.07 | 0.95
2 | CCOC(=O)C1CCN(c2cc(=O)n(Cc3ccc(F)cc3)c(=O)[nH]2)CC1 | -11 | -17.4 | -0.81 | 96.8% | 88.5% | 3.19 | 5.11
3 | CCCOc1ccc(NC(=O)c2c(-c3ccccc3)noc2C)cc1 | -3.83 | -7.54 | -1.84 | 103% | 90.5% | 1.34 | 2.96
4 | Cn1nc(-c2ccc(Cl)cc2)c2cc(C(=O)NCCCN3CCCC3)sc21 | -5.71 | 4.49 | -8.31 | 2.27% (active) | 1.95% (active) | 1.23 | 0.73
5 | CCOC(=O)N1CCC(Nc2cc(C)nc3c(-c4ccccc4OC)c(C)nn23)CC1 | -2.85 | -0.57 | -6.98 | 81.3% | 67.8% | 0.325 | 4.72
6 | COc1cccc(CNC(=O)Cn2cc3c(n2)CCCC3)c1 | -7.1 | 4.65 | 0.16 | 100% | 93.2% | 1.44 | 3.05
7 | O=c1c2cc(-c3ccccc3)sc2ncn1/N=C/c1ccco1 | -7.51 | 0.525 | -2.49 | 96.6% | 82% | 1.5 | 5.9
8 | CCOC(=O)c1ccc(N2CSC3=C(C#N)C(c4cccs4)CC(=O)N3C2)cc1 (configuration not stated) | 6.68 | 28.2 | -1.48 | 103% | 85.3% | 1.52 | 2.37
9 | CCCCSc1nc(N)c(NC(=O)c2ccco2)c(=O)[nH]1 | -12.7 | -14.2 | -2 | 101% | 93.4% | 1.58 | 0.8
10 | CCOC(=O)c1ccc(NC(=O)CSc2nc(C)cc(=O)[nH]2)cc1 | -7.82 | 8.13 | -1.06 | 98.5% | 100% | -0.79 | 0.78
11 | Cn1c(NC(=O)CCC2CCCCC2)cc(=O)n(C)c1=O | -1.97 | -10.8 | 2.29 | 92.9% | 83.6% | 0.52 | -1.2
12 | COCCn1c(=NC(=O)CSC(C)=O)sc2cc(OC)ccc21 | -27.6 | 18.1 | -6.74 | 88% | 83.8% | 0.53 | 0.96
13 | O=C(CCCC(=O)NCC1CCCO1)NCC1CCCO1 (configuration not stated) | -1.28 | 7.34 | -1.38 | 101% | 101% | 0.185 | 1.12
14 | CCOC(=O)C(C(=O)OCC)=C1OC(=O)c2ccccc21 | -11.1 | -7.16 | 0.39 | 98.6% | 96.4% | 2.19 | 2.35
15 | CCCSc1nnc(Cn2c(=O)sc3ccccc32)n1-c1ccccc1 | -9.77 | 3.11 | 1.4 | 92.6% | 81.3% | 3.3 | 11
16 | CC1(C)Cc2c(C#N)c(NC3CCCCC3)nc(-c3ccco3)c2CO1 | -15.4 | -17.4 | -6.33 | 80.3% | 76.3% | 3.23 | 0.53
17 | CCOC(=O)C1=C(C)NC(=O)NC1c1cn(-c2ccccc2)nc1-c1cccs1 (configuration not stated) | -10.2 | -0.16 | -0.43 | 75.2% | 72.2% | 1.46 | 3.87
18 | CN(Cc1ccccc1)c1nc2c(c(=O)n(C)c(=O)n2C)n1CCSc1ncccn1 | -11.7 | -3.17 | -2.71 | 93.8% | 87.1% | 1.42 | 3.63

Row | Compound | growth inhibition [1] [%] | growth inhibition [2] [%] | viability increase [3] [%] | viability [4] | viability [5] | inhibition [6] [%] | RAM network inhibition [7] [%]
19 | COCCCN1CC23C=CC(O2)C(C(=O)O)C3C1=O (configuration not stated) | 2.65 | -2.98 | -1.24 | 102% | 106% | -0.105 | 4.16
20 | CC(C)c1nc2cc3ccccc3cc2[nH]1 | -5.02 | -20.5 | -3.6 | 73.5% | 81.8% | 0.18 | 7.45
21 | CN1CCc2c(c3ccccc3n2Cc2ccccc2)C1 | -5.23 | -8.68 | -5.7 | 57.9% | 63.9% | 1.27 | 5.12
22 | Cc1nn(C)c(C)c1NS(=O)(=O)c1ccccc1 | -9.1 | -6.73 | -0.34 | 98% | 88.4% | 0.545 | 6.15
23 | Cc1c(C(=O)NCc2ccccc2)oc2ccc(S(=O)(=O)N3CCCC3)cc12 | -11.4 | 3.53 | -2.64 | 97% | 93.1% | 1.49 | 2.93
24 | COc1ccc(C2=NOC(C(=O)N3CCN(c4ccccc4OC)CC3)C2)cc1 (configuration not stated) | -7.36 | 0.135 | 2.8 | 99.9% | 88.5% | 2.17 | 4.09
25 | C=C(C)Cn1c(SCC(=O)O)nc2c1c(=O)[nH]c(=O)n2C | -15.9 | -14 | 1.02 | 96.7% | 98.8% | 0.63 | 3.24
26 | CCCCS(=O)CC(COCc1ccccc1)OC(=O)CSc1nc(C)cc(C)n1 (configuration not stated) | -8.16 | -22 | -1.32 | 97.6% | 94.7% | 0.95 | 3.07
27 | COc1ccccc1-c1nnc(SCC(=O)Nc2ccc(Cl)cc2Cl)o1 | -2.08 | 9.34 | 2.61 | 97.4% | 91.1% | 1.71 | 8.66
28 | CC(=O)Nc1ccc(S(=O)(=O)N2CCSCC2)cc1 | -14.7 | -27.7 | -2.25 | 98.6% | 98.5% | 1.88 | 3.21
29 | COc1cccc(-c2nc(C(N)=O)c3[nH]c(=O)n(-c4cccc(Cl)c4)c3n2)c1OC | -21.4 | -28.5 | -4.45 | 75.5% | 72.5% | 4.14 | 3.65
30 | CCOC(=O)N1CCC(NC(=O)c2cnc3n(c2=O)CCS3)CC1 | -1 | -6.85 | 1.34 | 101% | 100% | 2.27 | 1.68
31 | Cc1nnc(Sc2nc3c(c(=O)[nH]c(=O)n3C)n2CCCc2ccccc2)s1 | -8.19 | -13.4 | -2.42 | 95.1% | 94.7% | 1.21 | 2.87
32 | COc1ccc2c(c1)C(=O)CC(c1ccccc1F)O2 (configuration not stated) | -12 | -1.22 | -3.63 | 65.4% | 74.3% | 1.22 | 5.83
33 | CC(c1ccccc1)N1CNc2c(c(=O)n(C)c(=O)n2C)C1 (configuration not stated) | -8.04 | 2.52 | -1.82 | 94.3% | 92.2% | 0.02 | 0.77
34 | O=S(=O)(c1ccc(Br)cc1)N1CCn2c(nc3ccccc32)C1 | -6.87 | -3.65 | -2.52 | 101% | 97.5% | 2.46 | 6.31
35 | CCOc1ccc(/C=C\C(C)=N\O)cc1 | -0.67 | 0.775 | -2.74 | 90.3% | 96.3% | 0.065 | 2.82
36 | CCOC(=O)c1ccc(N2C(=O)c3n[nH]c(C)c3C2c2ccccn2)cc1 (configuration not stated) | 0.375 | 3.62 | 0.57 | 108% | 114% | 0.195 | 3.09

Reference: PubChem BioAssay
